Measured values: ChEMBL document CHEMBL3351971 (Bioorg Med Chem, 2014)
Values after ≈ are worked out from the molar mass of the structure shown. Active and inactive are the calls of the source. The rule behind the calls is not given here.

Columns and labels:
[1] = system: Leishmania infantum; assay: Antileishmanial activity against intracellular Leishmania infantum chagasi MHOM/BR/00/1669 amastigotes infected in mouse RAW264.7 cells assessed as inhibition of parasite growth after 48 hrs; type: functional, organism-based; conditions: chagasi MHOM/BR/00/1669, RAW264.7, 48 h
Summary of the method: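 RAW 264.7 macrophages (4×10^5/well, RPMI-1640 + 10% FBS) adhered for 24 h, then infected with promastigotes at 1:10 for 2 h. Non-adherent parasites rinsed off and cells held 72 h. Compounds added from ethanol stocks in six two-fold dilutions for 48 h at 37 °C, 5% CO2. Amastigotes detected by cell ELISA (saponin permeabilization, rabbit anti-Leishmania serum 1:500, peroxidase anti-rabbit, OPD, 492 nm).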

[2] = Cytotoxicity against mouse RAW264.7 cells assessed as cell survival at 100 ug/ml after 48 hrs by MTT assay; type: cell-based; conditions: read-out: Survival
Summary of the method: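 RAW 264.7 cells were seeded at 4×10^4/well. Compounds were dissolved at 0.2% in ethanol and diluted in M199 medium, highest concentration 100 µg/mL. Cells were exposed for 48 h at 37 °C in humidified 5% CO2, with […] vehicle controls. Viability was read by MTT.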

[3] = system: Leishmania infantum; assay: Antileishmanial activity against axenically cultured Leishmania infantum chagasi MHOM/BR/00/1669 promastigotes assessed as inhibition of parasite growth after 24 hrs; conditions: chagasi MHOM/BR/00/1669, 24 h
[4] = system: Leishmania infantum; assay: Antileishmanial activity against intracellular Leishmania infantum chagasi MHOM/BR/00/1669 amastigotes infected in BALB/c mouse assessed as inhibition of parasite growth in spleen at 100 mg/kg, ip once daily treated after 30 days post infection for 30 days; type: functional, organism-based; design: dose 100 mg/kg
Summary of the method: (§1)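 Male BALB/c mice, 21 days old, infected IP with 1×10^7 Ficoll-purified metacyclic promastigotes; infection confirmed by liver and spleen imprints at 35 days. Compounds given IP at 100 mg/kg once daily for 30 days, 0.5 mL injected, n = 5 per group. Controls were Glucantime (80 mg/Kg intramuscular) and water. Liver and spleen collected afterwards; amastigotes detected qualitatively by anti-Leishmania immunohistochemistry with DAB.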

[5] = system: Leishmania infantum; assay: Antileishmanial activity against intracellular Leishmania infantum chagasi MHOM/BR/00/1669 amastigotes infected in BALB/c mouse assessed as inhibition of parasite growth in liver at 100 mg/kg, ip once daily treated after 30 days post infection for 30 days; type: functional, organism-based; design: dose 100 mg/kg; summary of the method: as §1

Row | Molecule | EC50 [1] [µg/mL] | viability at 48 h, 100 ug/ml [2] [%] | EC50 [3] [µg/mL] | Activity [4] | Activity [5]
1 | C=CCc1ccc(O)c(OC)c1 [EUGENOL] | 20.8 (≈ 127 µM) | 29 | 56.1 (≈ 342 µM) | – | –
2 | Cc1ccc(C(C)C)c(OC(=O)c2ccccc2)c1 | 15.1 (≈ 59.3 µM) | 63.6 | 8.67 (≈ 34.1 µM) | Active | Active
3 | C[C@@H]1[C@H](O)[C@@H](C)/C=C/C=C/C=C/C=C/C=C/C=C/C=C/[C@H](O[C@@H]2O[C@H](C)[C@@H](O)[C@H](N)[C@@H]2O)C[C@@H]2O[C@](O)(C[C@@H](O)C[C@@H](O)[C@H](O)CC[C@@H](O)C[C@@H](O)CC(=O)O[C@H]1C)C[C@H](O)[C@H]2C(=O)O [AMPHOTERICIN B] | 20.4 (≈ 22.1 µM) | 98.5 | – | – | –
4 | CC(=O)Oc1cc(C)ccc1C(C)C | 10.9 (≈ 57 µM) | > 100 | 9.07 (≈ 47.2 µM) | inactive | Active
5 | Cc1ccc(C(C)C)c(O)c1 [THYMOL] | 23.9 (≈ 159 µM) | 36.5 | – | – | –
6 | C=CCc1ccc(OC(C)=O)c(OC)c1 [EUGENYL ACETATE] | 18.5 | > 100 | 23.2 | Active | Active
7 | C=CCc1ccc(OC(=O)c2ccccc2)c(OC)c1 [EUGENYL BENZOAT] | 14.9 (≈ 55.6 µM) | 97.7 | 10.6 (≈ 39.4 µM) | Active | Active
8 | N=C(N)c1ccc(OCCCCCOc2ccc(C(=N)N)cc2)cc1 [PENTAMIDINE] | – | 85.6 | 5.3 (≈ 15.6 µM) | – | –
9 | MEGLUMINE ANTIMONATE | – | – | – | inactive | –
